Laboratory results published in article PMC3445775 (Hepatology (Baltimore, Md.), 2012).
Entries after “also recorded” stand apart in the source; their conditions may differ.

Tests used:
human FATP5 = target: T1, human FATP5 (Homo sapiens, UniProt Q9Y2P5); assay type: cell-based; conditions: for inhibition of FATP5-mediated LCFA uptake: result in words
T1 sequence (Q9Y2P5 1-690): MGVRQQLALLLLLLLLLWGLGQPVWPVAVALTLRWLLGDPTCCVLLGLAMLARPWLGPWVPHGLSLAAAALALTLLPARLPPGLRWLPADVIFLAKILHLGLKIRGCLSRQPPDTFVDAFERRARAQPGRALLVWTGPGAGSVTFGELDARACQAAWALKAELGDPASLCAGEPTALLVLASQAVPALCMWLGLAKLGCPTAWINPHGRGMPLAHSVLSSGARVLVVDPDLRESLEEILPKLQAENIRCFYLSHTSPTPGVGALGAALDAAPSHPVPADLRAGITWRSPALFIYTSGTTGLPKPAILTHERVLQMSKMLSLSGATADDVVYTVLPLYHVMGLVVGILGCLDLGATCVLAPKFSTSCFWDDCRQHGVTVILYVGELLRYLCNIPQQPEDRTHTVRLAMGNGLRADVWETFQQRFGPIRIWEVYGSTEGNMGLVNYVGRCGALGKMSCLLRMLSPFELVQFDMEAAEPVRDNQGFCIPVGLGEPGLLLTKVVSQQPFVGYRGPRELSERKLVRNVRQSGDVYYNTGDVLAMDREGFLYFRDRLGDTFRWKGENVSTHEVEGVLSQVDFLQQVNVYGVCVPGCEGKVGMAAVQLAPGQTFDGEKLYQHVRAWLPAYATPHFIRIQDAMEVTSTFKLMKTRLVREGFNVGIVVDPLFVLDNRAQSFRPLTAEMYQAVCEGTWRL
Summary of the method: (§1)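 HEK-293 cells stably expressing human FATP4, FATP2 or FATP5 were maintained in DMEM/10% FBS with 1 mg/ml G418. Cells were plated at 30,000–50,000/well overnight to 50–70% confluency. They were preincubated 30 min (5% CO2) with test compound, diluted from DMSO stock into HBSS with 20 mM HEPES, 4.5 g/L glucose and 0.1% fatty-acid-free BSA. Compound in quencher mix containing 2 μM C1-BODIPY-C12 was then added. Fluorescence (ex 488/em 515 nm, bottom read) was recorded every 2 min for 2 h, and uptake velocities were derived by linear regression.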

FATP5 and FATP2 = assay: Inhibition reversibility assay; assay type: cell-based, human; conditions: 30 min treatment followed by brief washes with PBS
human FATP2 = human FATP2 (Homo sapiens, UniProt O14975); assay type: cell-based; conditions: for inhibition of FATP2-mediated LCFA uptake: result in words
Summary of the method: as §1

293 cells = assay: XTT toxicity assay, stable 293 cell lines; assay type: cell-based, human; conditions: 48 hours
Summary of the method: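 Stable 293 cells in DMEM/FBS were incubated overnight in 5% CO2. The indicated test compound or DMSO control was added, and after a further 48 h viability was measured with an XTT kit per the manufacturer's instructions.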

hsFATP4 = hsFATP4 (Homo sapiens, UniProt Q6P1M0); assay: Quencher-based LCFA uptake assay, FATP4 expressing 293 cells; assay type: cell-based; conditions: result in words
Summary of the method: as §1

[1] = system: primary mouse hepatocytes from C57Bl/6 animals; assay: Quencher based LCFA uptake assay, wild-type mouse primary hepatocytes; assay type: cell-based
hepatic LCFA uptake = assay: Non-radioactive in vivo hepatic LCFA uptake assay; set-up: species or system mouse; conditions: WT mice, acute injection
[2] = system: hepatic triglyceride accumulation; assay: Chronic bile acid injection during high-fat diet; assay type: in vivo, mouse; conditions: 3.2 mg/kg s.c. daily, 47 days
Summary of the method: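 Individually housed mice on a high-fat diet (60% calories from fat) received daily s.c. injections of test compound, 3.2 mg/kg in 20 μl DMSO, above the right hip for 47 days. Controls received DMSO vehicle. Mice were fasted 4 h and euthanised with CO2, and injection sites were checked for precipitate. Liver lysates were assayed for protein (BCA) and TAG.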

hepatic TAG content = assay: 7 week bile acid supplemented high-fat diet feeding; assay type: in vivo, mouse
[3] = system: primary human hepatocytes; assay: FACS-based LCFA uptake assay, primary human hepatocytes; assay type: cell-based; conditions: 10 or 100 μM, viable cells
Summary of the method: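 Suspended primary human hepatocytes were pretreated with test compound at 10 or 100 μM in DMEM (37°C, 5% CO2, 30 min). C1-BODIPY-C12 bound to 0.1% BSA was then added to a final 2 μM for 30 min at 37°C. Uptake was stopped on ice, and cells were centrifuged at 4°C and resuspended in cold PBS. Propidium iodide was added, and mean BODIPY fluorescence of 5000 viable PI-negative cells was taken from histogram plots.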

[4] = 0.5mg/g in high fat food, 7 weeks

Sequence of hsFATP4 (Q6P1M0 whole entry): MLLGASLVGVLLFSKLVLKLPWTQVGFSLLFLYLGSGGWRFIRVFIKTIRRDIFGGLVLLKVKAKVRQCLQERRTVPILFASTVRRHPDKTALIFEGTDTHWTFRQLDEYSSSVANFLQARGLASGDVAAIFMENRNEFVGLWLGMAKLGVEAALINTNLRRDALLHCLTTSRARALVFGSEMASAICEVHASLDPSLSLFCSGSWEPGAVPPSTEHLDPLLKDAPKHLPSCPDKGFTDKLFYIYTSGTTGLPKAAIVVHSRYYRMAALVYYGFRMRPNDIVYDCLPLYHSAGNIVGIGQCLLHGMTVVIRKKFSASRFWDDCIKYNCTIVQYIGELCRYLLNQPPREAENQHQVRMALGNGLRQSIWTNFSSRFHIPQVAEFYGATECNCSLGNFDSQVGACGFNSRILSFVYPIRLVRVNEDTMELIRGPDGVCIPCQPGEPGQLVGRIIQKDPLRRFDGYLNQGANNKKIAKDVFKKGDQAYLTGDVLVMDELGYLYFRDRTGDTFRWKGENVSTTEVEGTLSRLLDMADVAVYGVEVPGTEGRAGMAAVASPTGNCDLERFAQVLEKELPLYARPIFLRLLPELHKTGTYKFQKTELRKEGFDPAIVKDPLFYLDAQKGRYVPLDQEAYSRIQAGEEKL

## C[C@H](CCC(=O)O)[C@H]1CC[C@H]2[C@@H]3[C@H](O)C[C@@H]4C[C@H](O)CC[C@]4(C)[C@H]3C[C@H](O)[C@]12C [CA, cholic acid]
Human FATP5
  IC50: 31 µM
  inhibition of FATP5-mediated LCFA uptake: specifically inhibited FATP5-mediated LCFA uptake
FATP5 and FATP2
  Reversible Inhibition: complete reversibility and Yes

## COc1cc(/C=C2/SC(=S)N(c3cccc(Cl)c3)C2=O)cc(Br)c1O [CB-2, (5E)-5-[(3-bromo-4-hydroxy-5-methoxyphenyl)methylene]-3-(3-chlorophenyl)-2-thioxothiazolidin-4-one, reference compound]
Human FATP2
  IC50: 8 µM
FATP5 and FATP2
  Reversible Inhibition: Yes

## O=c1cc(-c2ccc([N+](=O)[O-])cc2)nc2c(-c3ccc(Cl)cc3)c(Cc3ccccc3)[nH]n12 [CB-5, 2-benzyl-3-(4-chlorophenyl)-5-(4-nitrophenyl)-1H-pyrazolo[5,1-b]pyrimidin-7-one, reference compound]
Human FATP5
  IC50: 7 µM
Human FATP2
  IC50: 18 µM
FATP5 and FATP2
  Reversible Inhibition: No (tox)
293 cells
  toxicity (XTT assay): marked cytotoxicity

## Oc1c(C2=NCCNC(C(F)(F)F)=C2)ccc2ccccc12 [CB-6, 2-[7-(trifluoromethyl)-2,3-dihydro-1H-1,4-diazepin-5-yl]naphthalen-1-ol, reference compound]
Human FATP5
  IC50: 38 µM
Human FATP2
  IC50: 12 µM
FATP5 and FATP2
  Reversible Inhibition: irreversible and No

## C[C@H](CCC(=O)O)[C@H]1CC[C@H]2[C@@H]3[C@H](O)C[C@@H]4C[C@H](O)CC[C@]4(C)[C@H]3CC[C@]12C [CDCA, chenodeoxycholic acid]
Human FATP5
  IC50: 10 µM
  inhibition of FATP5-mediated LCFA uptake: specifically inhibited FATP5-mediated LCFA uptake
FATP5 and FATP2
  Reversible Inhibition: complete reversibility and Yes

## C[C@H](CCC(=O)O)[C@H]1CC[C@H]2[C@@H]3CC[C@@H]4C[C@H](O)CC[C@]4(C)[C@H]3CC[C@]12C [LCA, lithocholic acid]
Human FATP5
  inhibition of FATP5-mediated LCFA uptake: no inhibition
Human FATP2
  inhibition of FATP2-mediated LCFA uptake: no inhibition
hsFATP4
  inhibition of FATP4 LCFA uptake: neither DCA, UDCA, nor LCA inhibited; also recorded: No inhibition
[1]
  inhibition of LCFA uptake by primary mouse hepatocytes: no inhibition
Hepatic LCFA uptake
  effect on in vivo hepatic LCFA uptake: had no effect
[2]
  body weight: nor did it affect food consumption or body weight
  food consumption: nor did it affect food consumption or body weight
  respiration: neither triggered an increase in respiration
Hepatic TAG content; [4]
  body weight: Neither DCA nor LCA feeding resulted in changes
  caloric output over a 36h period: Neither DCA nor LCA feeding resulted in changes
  food intake: Neither DCA nor LCA feeding resulted in changes
  respiratory rate: Neither DCA nor LCA feeding resulted in changes
Hepatic TAG content; result in words, LCA in high-fat diet model
  effect on liver TAG content: had no effect

## C[C@H](CCC(=O)NCCS(=O)(=O)O)[C@H]1CC[C@H]2[C@@H]3CC[C@@H]4C[C@H](O)CC[C@]4(C)[C@H]3C[C@H](O)[C@]12C [TDCA, taurodeoxycholic acid]
Human FATP5
  inhibition of FATP5-mediated LCFA uptake: inhibited neither FATP2 nor FATP5
Human FATP2
  inhibition of FATP2-mediated LCFA uptake: inhibited neither FATP2 nor FATP5

## CC(CCC[C@@H](C)[C@H]1CC[C@H]2[C@@H]3[C@H](O)C[C@@H]4C[C@H](O)CC[C@]4(C)[C@H]3C[C@H](O)[C@]12C)C(=O)O (stereo partly drawn) [THCA, 3a,7a,12a-Trihydroxy-5β-cholestanoic acid]
Human FATP5
  inhibition of FATP5-mediated LCFA uptake: weak inhibition
Human FATP2
  inhibition of FATP2-mediated LCFA uptake: no inhibition

## C[C@H](CCC(=O)NCCS(=O)(=O)O)[C@H]1CC[C@H]2[C@@H]3[C@@H](O)C[C@@H]4C[C@H](O)CC[C@]4(C)[C@H]3CC[C@]12C [TUDCA, tauroursodeoxycholic acid]
Human FATP5
  inhibition of FATP5-mediated LCFA uptake: did not inhibit
Human FATP2
  inhibition of FATP2-mediated LCFA uptake: did not inhibit
[3]
  inhibition of LCFA uptake by primary human hepatocytes: but not TUDCA

## C[C@H](CCC(=O)O)[C@H]1CC[C@H]2[C@@H]3[C@H](O)[C@@H](O)[C@@H]4C[C@H](O)CC[C@]4(C)[C@H]3CC[C@]12C [alpha-muricholic acid]
Human FATP5
  inhibition of FATP5-mediated LCFA uptake: no effect on LCFA uptake
